ChEMBL document CHEMBL4425191, “Design, synthesis and biological evaluation of photoaffinity probes of antiangiogenic homoisoflavonoids” (2016)

How the values were obtained:
Format in all cases: functional
[1] = system: HUVEC; assay: Antiproliferative activity against human HUVEC cells after 48 hrs by alamar blue based fluorescence assay
How it was run: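 HUVECs, passages 5–8, cultured in EGM-2 (EBM plus growth-factor bullet kit, 2% FBS). 2,500 cells were seeded 24 h, then incubated 48 h with compound at 0.5 nM–500 µM. alamarBlue was added and fluorescence read 4 h later at 560/590 nm; curves were fitted versus DMSO. GI50 <100 µM was listed only for ≥50% reduction at the top dose.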

[2] = Antiproliferative activity against human HREC cells after 48 hrs by alamar blue based fluorescence assay
How it was run: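 Human retinal microvascular endothelial cells at passages 5–8, 2,500 per well, rested 24 h, then given test compound (0.5 nM–500 µM) for 48 h. Proliferation was read by alamarBlue 4 h after addition (ex 560, em 590 nm) and dose-response fitted against DMSO control. GI50 <100 µM was recorded only if ≥50% reduction occurred at the highest concentration.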

[3] = Antiproliferative activity against human 92-1 cells after 48 hrs by alamar blue based fluorescence assay
[4] = system: ARPE-19; assay: Antiproliferative activity against human ARPE19 cells after 48 hrs by alamar blue based fluorescence assay; details: ARPE-19, 48 h
How it was run: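 ARPE19 cells grown in Ham's F-10 with 10% FBS and 1% pen-strep; 2,500 cells/well settled 24 h, then 48 h compound treatment over 0.5 nM–500 µM. alamarBlue fluorescence (560/590 nm) was read after 4 h; curves were fitted relative to DMSO. GI50 <100 µM was reported only where the highest concentration cut cell number by ≥50%.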

[5] = system: Y79; assay: Antiproliferative activity against human Y79 cells after 48 hrs by alamar blue based fluorescence assay; details: Y79, 48 h

COc1ccc(CC2COc3cc(OC)c(OC)c(OC)c3C2=O)cc1NC(=O)[C@H](Cc1ccc(OCCCC(=O)O)cc1)NC(=O)OC(C)(C)C (stereo not given in full)
GI50 [1]: 22 µM
GI50 [2]: 0.0079 µM
GI50 [3]: > 100 µM
GI50 [4]: > 100 µM
GI50 [5]: > 100 µM

COc1ccc(CC2COc3cc(OCCCC(=O)NCCCOc4ccc(C(=O)c5ccc(OCc6cn(CCOCCOCCOCCNC(=O)CCCC[C@@H]7SC[C@@H]8NC(=O)N[C@@H]87)nn6)cc5)cc4)c(OC)c(OC)c3C2=O)cc1OC(=O)[C@H](Cc1ccccc1)NC(=O)OC(C)(C)C (stereo not given in full)
GI50 [1]: > 100 µM
GI50 [2]: 44 µM
GI50 [3]: > 100 µM
GI50 [4]: > 100 µM
GI50 [5]: > 100 µM

COc1ccc(CC2COc3cc(OC)c(OC)c(OC)c3C2=O)cc1OCC(=O)NCCCOc1ccc(C(=O)c2ccc(OCc3cn(CCOCCOCCOCCNC(=O)CCCC[C@@H]4SC[C@@H]5NC(=O)N[C@@H]54)nn3)cc2)cc1 (stereo not given in full)
GI50 [1]: > 100 µM
GI50 [2]: 0.072 µM
GI50 [3]: > 100 µM
GI50 [4]: > 100 µM
GI50 [5]: > 100 µM

COc1ccc(CC2COc3cc(OC)c(OC)c(OC)c3C2=O)cc1OC(=O)[C@H](Cc1ccc(OCC(=O)NCCCOc2ccc(C(=O)c3ccc(OCc4cn(CCOCCOCCOCCNC(=O)CCCC[C@@H]5SC[C@@H]6NC(=O)N[C@@H]65)nn4)cc3)cc2)cc1)NC(=O)OC(C)(C)C (stereo not given in full)
GI50 [1]: 0.44 µM
GI50 [2]: 0.21 µM
GI50 [3]: > 100 µM
GI50 [4]: > 100 µM
GI50 [5]: > 100 µM

COc1ccc(CC2COc3cc(OC)c(OC)c(OC)c3C2=O)cc1OC(=O)[C@H](Cc1ccc(OCC(=O)O)cc1)NC(=O)OC(C)(C)C (stereo not given in full)
GI50 [1]: 0.012 µM
GI50 [2]: 0.047 µM
GI50 [3]: > 100 µM
GI50 [4]: > 100 µM
GI50 [5]: > 100 µM

COc1ccc(CC2COc3cc(OC)c(OC)c(OC)c3C2=O)cc1NC(=O)[C@H](Cc1ccc(OCCCC(=O)NCCCOc2ccc(C(=O)c3ccc(OCc4cn(CCOCCOCCOCCNC(=O)CCCC[C@@H]5SC[C@@H]6NC(=O)N[C@@H]65)nn4)cc3)cc2)cc1)NC(=O)OC(C)(C)C (stereo not given in full)
GI50 [1]: > 100 µM
GI50 [2]: 42 µM
GI50 [3]: > 100 µM
GI50 [4]: > 100 µM
GI50 [5]: > 100 µM
